Calls of active or inactive are those of the source. No cut-off for these calls is given here.

Series [1] is filed under the species Mus musculus. Briefly: Inhibition of C57Bl6 mouse skeletal muscle myosin assessed as inhibition of phrenic nerve stimulation-induced contraction in mouse diaphragm at 100 uM relative to control. A digest of the protocol: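 Mouse phrenic nerve-hemidiaphragm preparation used ex vivo. Muscle contraction evoked by phrenic nerve stimulation, recorded with and without compound.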

A short description of series [2]: Inhibition of actin-activated rabbit skeletal muscle myosin 2 assessed as phosphate level incubated for 6 to 24 mins by spectrophotometric method. Also noted: species or system Oryctolagus cuniculus. The method, boiled down:
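Actin-activated ATPase run at 30 °C in assay buffer with 32 µM actin and 2 mM ATP. Phosphate production followed over time by absorbance in stopped-time format. IC50 from four-parameter logistic fit. N is the number of fully independent titrations.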

Series [3] is filed under the species Mus musculus. Briefly: Inhibition of C57Bl6 mouse […] assessed as reduction in action potential in mouse diaphragm at 100 uM.
Series [4] in a line: Selectivity ratio of IC50 for actin-activated bovine heart muscle myosin 2 to IC50 for actin-activated rabbit skeletal muscle myosin 2.
A short description of series [5]: Kinetic solubility in pH 7.4 PBS incubated for 1 hr. Type of series: physicochemical. The conditions noted are these: for Kinetic_solubility: buffer, pH 7.4, 1 h.
Series [6] is described as follows: Competitive binding affinity to skeletal myosin S1 (unknown origin) assessed as reduction in Blebbistatin-induced fluorescence intensity incubated for 1 hr by fluorescence based assay. Also noted: species or system Homo sapiens.
Series [7] deals with HL-60. Briefly: Cytotoxicity against human HL-60 cells assessed as reduction in cell viability incubated for 48 hrs by hemocytometer based trypan-blue exclusion assay. As to conditions: HL-60, 48 h.
Series [8] can be described thus: Inhibition of rabbit skeletal muscle myosin 2 assessed as reduction in actin-sliding velocity incubated for 1 min by inverted microscopic analysis. Also noted: species or system Oryctolagus cuniculus. The method, boiled down:
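In vitro motility assay at 30 °C with skeletal myosin loaded at 100 µg mL-1 on a coverslip. Fluorescent actin filament sliding velocity recorded across compound concentrations. IC50 obtained by curve fit.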

Series [9] is described as follows: Inhibition of actin-activated rabbit skeletal muscle myosin 2. Further details: species or system Oryctolagus cuniculus.
Series [10] is described as follows: Binding affinity to skeletal myosin S1 (unknown origin) assessed as fluorescence intensity in presence of ATP. Further details: species or system Homo sapiens. The method, boiled down: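 Skeletal myosin S1 binding read by fluorescence of 2 µM blebbistatin probe (λex 440 nm, em 560 nm) in assay buffer with 1 mM ATP at 22-25 °C. Signal without S1 was subtracted and normalised to Fmax. Direct Kd came from S1 titration fit to a quadratic single-site equation. Competition used 1 µM S1 and 1 hr incubation with analog; IC50 from a four-parameter fit was converted to Ki. N = 1.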

The nature of series [11]: Half life in pH 7.4 PBS at 100 uM by UV-VIS spectroscopic method. It counts as physicochemical.

As a reminder, the inhibition is the share of the control response that was lost under treatment. Usually IC50 stands for the midpoint of a concentration-inhibition curve. Turning to `C/C(=N\CCO)c1c(O)c2ccccc2[nH]c1=O`, in series [1], the inhibition worked out at 94%. Moreover, the IC50 in [2] is at least 100 µM. Moreover, in series [3], the inhibition entry is “Active”.

Regarding `C/C(=N\Cc1ccccn1)c1c(O)c2ccccc2oc1=O`, the inhibition in [1] is 86%. In addition, the concentration for half-maximal inhibition (IC50) in [2] is 6.8 µM. Further, in series [3], the inhibition entry is “Active”. Moreover, in [4], the Ratio IC50 was determined as 3.2.

As for `C/C(=N\Cc1ccccc1)c1c(O)c2ccccc2[nH]c1=O`, the inhibition in series [1] turned out to be 16%. In [2], the IC50 is at least 100 µM.

Usually Ki stands for a measure of affinity in units of concentration, obtained from inhibition or displacement. Turning to `C/C(=N\Cc1ccccc1)c1c(O)c2ccccc2oc1=O`, the Kinetic_solubility in series [5] was determined as 103 µM. Moreover, the IC50 in [6] was 5.3 µM; in series [2] it was 0.8 µM; in series [7], 801 µM. Also, the Ki in series [6] was 0.8 µM. In addition, the Ratio IC50 in series [4] was 9.1.

With `C/C(=N\Cc1cccnc1)c1c(O)c2ccccc2oc1=O`, in [2], the IC50 stood at 3 µM. Besides, the Ratio IC50 in series [4] came to 5.6.

In the case of `C/N=C(\C)c1c(O)c2ccccc2oc1=O`, the inhibition in series [1] is 80%. The values for the IC50 in series [2] and in series [7] were at least 100 µM and 408 µM, respectively. Further, in series [3], the inhibition entry is “Active”.

Regarding `C/C(=N\CC(C)C)c1c(O)c2ccccc2[nH]c1=O`, the inhibition in [1] was found to be 71%. Besides, the IC50 in series [2] was at least 100 µM. Besides, the inhibition result in series [3] was “Active”.

The compound `CCCC/N=C(\C)c1c(O)c2ccccc2oc1=O` had a Kinetic_solubility in [5] of 607 µM. For the same compound, the inhibition in series [1] came out at 96%. In addition, the figures for the IC50 in series [2] and in [8] were 2.1 µM and 2.8 µM, respectively. Further, the inhibition entry in series [3] is “inactive”. For the same compound, the Ratio IC50 in series [4] amounted to 2.8.

Regarding `C/C(=N\Cc1ccccc1)c1c(O)c2cc([N+](=O)[O-])ccc2oc1=O`, the IC50 in series [2] was at least 100 µM.

As for `C/C(=N\OCc1ccccc1)c1c(O)c2ccccc2oc1=O`, the IC50 in series [2] was at least 100 µM.

Turning to `CCCCCC/N=C(\C)c1c(O)c2ccccc2oc1=O`, in series [2], the concentration for half-maximal inhibition (IC50) stood at 1.2 µM. In series [4], the Ratio IC50 worked out at 2.4.

As for `C/C(=N\C(C)C)c1c(O)c2ccccc2[nH]c1=O`, the inhibition in series [1] is 18%. Also, the IC50 in [2] is at least 100 µM.

For `CCCCC/N=C(\C)c1c(O)c2cc([N+](=O)[O-])ccc2oc1=O`, in [2], the IC50 was at least 100 µM.

As to `C/C(=N\CCCO)c1c(O)c2ccccc2oc1=O`, in series [1], the inhibition is 72%. Besides, the half-inhibitory concentration (IC50) in series [2] was found to be 31 µM. In series [3], the inhibition entry is “Active”. For the same compound, the Ratio IC50 in [4] is 1.2.

What is called Kd is the constant that tells how readily two partners part at equilibrium. On to `Cc1ccc2c(c1)C(=O)[C@]1(O)CCN(c3ccccc3)C1=N2`, for which the inhibition in [1] came out at 99%. The IC50 worked out at 0.5 µM in [2] and 0.01 µM in series [9]. For the same compound, the inhibition entry in series [3] is “Active”. For the same compound, the Kd in series [10] was found to be 0.4 µM.

Turning to `C/C(=N\Cc1cccc(C)c1)c1c(O)c2ccccc2oc1=O`, the IC50 in series [2] was found to be 10 µM. Further, the Ratio IC50 in [4] was 0.5.

Consider `CCCCC/N=C(\C)c1c(O)c2ccccc2[nH]c1=O`, for which the inhibition in [1] worked out at 99%. Also, the IC50 in series [2] is at least 100 µM. Also, the inhibition entry in [3] is “Active”.

Turning to `C/C(=N\Nc1ccccc1)c1c(O)c2ccccc2oc1=O`, in series [2], the IC50 is 2 µM. The Ratio IC50 in series [4] stood at 13.5.

Consider `CC/N=C(\C)c1c(O)c2ccccc2oc1=O`, for which the IC50 in series [2] amounted to 47 µM. Further, in series [4], the Ratio IC50 amounted to 2.1.

As for `CCCC/N=C(\C)c1c(O)c2ccccc2[nH]c1=O`, the inhibition in series [1] was found to be 48%. The IC50 in [2] was at least 100 µM.

As to `CCC/N=C(\C)c1c(O)c2ccccc2oc1=O`, in series [2], the IC50 is 31 µM. For the same compound, the Ratio IC50 in series [4] came to 1.7.

For `CCC/N=C(\C)c1c(O)c2ccccc2[nH]c1=O`, in [1], the inhibition was 41%. Moreover, the IC50 in series [2] was at least 100 µM.

With `CC(=N)c1c(O)c2ccccc2oc1=O`, the inhibition in series [1] is 73%. In addition, in series [2], the IC50 is at least 100 µM. Besides, the inhibition entry in series [3] was “Active”.

Turning to `CCCC/N=C(\C)c1c(O)c2ccccc2n(C)c1=O`, the IC50 in [2] is at least 100 µM.

`C/C(=N\CCO)c1c(O)c2ccccc2oc1=O`: the inhibition in series [1] stood at 87%. For the same compound, the IC50 was 92 µM in series [2] and 590 µM in series [7]. The inhibition result in [3] was “Active”. In addition, the Ratio IC50 in series [4] was 1.

Regarding `C/C(=N\Cc1ccccc1C)c1c(O)c2ccccc2oc1=O`, the IC50 in series [2] is at least 100 µM.

With `C/C(=N\Cc1ccc(C)cc1)c1c(O)c2ccccc2oc1=O`, in series [2], the IC50 worked out at 0.8 µM. Besides, in [4], the Ratio IC50 was 9.9.

For the compound `CCCCC/N=C(\C)c1c(O)c2ccccc2oc1=O`, in series [2], the IC50 was 2 µM. Moreover, the Ratio IC50 in series [4] turned out to be 3.3.

With `C/C(=N\CC1CCCCC1)c1c(O)c2ccccc2[nH]c1=O`, the inhibition in series [1] is 72%. For the same compound, the IC50 in series [2] was at least 100 µM. The inhibition result in series [3] was “Active”.

Consider `C/C(=N\CC(C)C)c1c(O)c2ccccc2oc1=O`, for which the inhibition in series [1] is 22%. The 50% inhibitory concentration (IC50) in series [2] is at least 100 µM. Further, the Ratio IC50 in series [4] was below 0.34.

On to `CCC(C)/N=C(\C)c1c(O)c2ccccc2oc1=O` (configuration not stated), for which the inhibition in series [1] worked out at 21%. For the same compound, in series [2], the IC50 was at least 100 µM.

For the compound `CCC(C)/N=C(\C)c1c(O)c2ccccc2[nH]c1=O` (configuration not stated), the inhibition in series [1] came to 98%. For the same compound, the IC50 in [2] was at least 100 µM. Further, the inhibition result in series [3] is “Active”.

In the case of `CC/C(=N\Cc1ccccc1)c1c(O)c2ccccc2oc1=O`, the IC50 in series [2] is at least 100 µM.

As to `CCC/C(=N\Cc1ccccc1)c1c(O)c2ccccc2oc1=O`, the IC50 in [2] was at least 100 µM.

On to `C/C(=N\C(C)C)c1c(O)c2ccccc2oc1=O`, for which the inhibition in series [1] was 94%. Also, the concentration for half-maximal inhibition (IC50) in series [2] was at least 100 µM. Also, the inhibition result in series [3] was “Active”.

The half-life is how long it takes for the measured level to halve. Read a high half-life as slow loss. As to `C/C(=N\Cc1ccncc1)c1c(O)c2ccccc2oc1=O`, the solubility kinetic at 1 h in series [5] (PBS, pH 7.4, read-out: Kinetic_solubility) was above 400 µM. The compound further gave a half-life at 100 µM in series [11] of 84 h. Moreover, the inhibition in series [1] was determined as 98%. In [2], the IC50 was 8.5 µM. The inhibition result in series [3] was “inactive”. Further, the Ratio IC50 in series [4] is above 12.
